≈ marks a conversion by molar mass, not a printed value.
Legend:
[1] = Inhibition of hedgehog signaling pathway in mouse ASZ cells assessed as decrease in Gli1 mRNA expression after 48 hrs by qRT-PCR analysis; type: cell-based
In short: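 Murine BCC line ASZ (Ptch+/-), 80% confluent, seeded at 10,000 cells/well in 154CF medium (2% FBS), 24 h, then serum-free medium 24 h (37°C, 5% CO2). Treated 48 h with compound at 10–0.001 μM or DMSO vehicle. Gli1 mRNA measured by qRT-PCR against actin B internal control; concentrations lowering actin B were excluded. IC50 as mean ± SEM, repeat experiments in triplicate.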

hERG (KCNH2) = hERG (KCNH2) (Homo sapiens, UniProt Q12809); experiment: Inhibition of human ERG expressed in CHO cells at 25 uM by electrophysiology assay relative to control; type: cell-based; conditions: CHO cells expressing human ERG
[2] = human, microsomes, 1 µM
[3] = Kinetic solubility of compound in pH 7.4 PBS by LC-MS/MS analysis; type: physicochemical; conditions: for solubility kinetic: PBS, read-out: Kinetic_solubility
In short: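 Kinetic solubility in PBS, pH 7.4; run by a CRO (Pharmaron or Cyprotex) under its standard protocol.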

[4] = Half life in human liver microsomes at 1 uM by LC-MS/MS analysis
Cytochrome P450 3A4 = Cytochrome P450 3A4 (Homo sapiens, UniProt P08684); experiment: Inhibition of CYP3A4 in human liver microsomes by LC-MS/MS analysis
Mus musculus [5] = organism: Mus musculus; experiment: Potency index, ratio of IC50 for PSZ to IC50 for test compound for inhibition of hedgehog signaling pathway in mouse ASZ cells assessed as decrease in Gli1 mRNA expression after 48 hrs by qRT-PCR analysis; type: cell-based
Mus musculus [6] = organism: Mus musculus; experiment: Inhibition of hedgehog signaling pathway in hedgehog-dependent mouse Ptch-CKO cells assessed as inhibition of cell growth

Sequence of Cytochrome P450 3A4 (P08684 whole entry): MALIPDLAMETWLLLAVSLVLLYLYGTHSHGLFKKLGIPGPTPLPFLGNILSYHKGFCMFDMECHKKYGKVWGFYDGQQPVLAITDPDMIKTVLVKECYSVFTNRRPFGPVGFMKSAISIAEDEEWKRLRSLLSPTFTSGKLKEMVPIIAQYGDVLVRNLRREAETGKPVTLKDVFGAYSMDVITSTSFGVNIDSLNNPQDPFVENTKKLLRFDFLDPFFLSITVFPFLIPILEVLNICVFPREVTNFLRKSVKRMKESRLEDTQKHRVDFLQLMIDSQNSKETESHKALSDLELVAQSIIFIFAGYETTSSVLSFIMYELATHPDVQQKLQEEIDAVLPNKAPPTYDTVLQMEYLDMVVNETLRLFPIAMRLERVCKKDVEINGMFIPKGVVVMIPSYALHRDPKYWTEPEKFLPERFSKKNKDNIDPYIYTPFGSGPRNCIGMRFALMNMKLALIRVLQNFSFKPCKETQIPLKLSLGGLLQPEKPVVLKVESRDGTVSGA
Sequence of hERG (KCNH2) (Q12809 whole entry): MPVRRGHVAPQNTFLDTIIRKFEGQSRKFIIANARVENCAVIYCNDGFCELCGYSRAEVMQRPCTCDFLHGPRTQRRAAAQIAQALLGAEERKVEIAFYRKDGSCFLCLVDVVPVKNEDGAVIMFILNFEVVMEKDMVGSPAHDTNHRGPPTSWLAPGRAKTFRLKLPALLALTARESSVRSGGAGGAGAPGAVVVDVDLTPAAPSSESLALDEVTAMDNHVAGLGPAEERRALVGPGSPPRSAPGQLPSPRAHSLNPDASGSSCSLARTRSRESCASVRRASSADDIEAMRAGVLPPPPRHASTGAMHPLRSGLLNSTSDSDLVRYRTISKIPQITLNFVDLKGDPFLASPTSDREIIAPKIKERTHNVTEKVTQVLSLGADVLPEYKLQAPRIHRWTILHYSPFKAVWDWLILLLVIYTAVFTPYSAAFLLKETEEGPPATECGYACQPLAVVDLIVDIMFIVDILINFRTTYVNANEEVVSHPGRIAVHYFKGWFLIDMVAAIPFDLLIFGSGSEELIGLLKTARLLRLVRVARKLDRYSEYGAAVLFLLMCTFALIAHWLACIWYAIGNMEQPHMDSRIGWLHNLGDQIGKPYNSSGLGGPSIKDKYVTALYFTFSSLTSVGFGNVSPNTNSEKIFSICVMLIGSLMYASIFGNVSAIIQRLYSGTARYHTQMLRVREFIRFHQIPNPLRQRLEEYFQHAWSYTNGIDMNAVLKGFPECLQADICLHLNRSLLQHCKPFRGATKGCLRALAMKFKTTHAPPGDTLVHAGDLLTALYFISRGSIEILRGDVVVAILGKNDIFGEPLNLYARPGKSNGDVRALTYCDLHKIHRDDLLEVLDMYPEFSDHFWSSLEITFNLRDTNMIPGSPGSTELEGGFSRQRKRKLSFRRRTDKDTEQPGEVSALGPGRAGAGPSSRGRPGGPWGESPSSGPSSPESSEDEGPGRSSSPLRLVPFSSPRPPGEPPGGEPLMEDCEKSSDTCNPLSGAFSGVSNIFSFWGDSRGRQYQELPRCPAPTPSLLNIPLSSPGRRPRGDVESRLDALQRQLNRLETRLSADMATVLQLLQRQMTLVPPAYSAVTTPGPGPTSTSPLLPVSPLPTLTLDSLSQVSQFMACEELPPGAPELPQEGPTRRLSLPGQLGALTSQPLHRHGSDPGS

IC50 [1] | t1/2 [4] | solubility kinetic [3] | SMILES | also measured
330 nM |  |  | C[C@]1(c2ccc(F)cc2F)C[C@H](COc2ccc(N3CCN(c4ccc(N)cc4)CC3)cc2)CO1 | 
190 nM | > 3 h | 3.13 µM (≈ 1.88 µg/mL) | C[C@]1(c2ccc(F)cc2F)C[C@H](COc2ccc(N3CCN(c4ccc(NC(=O)c5cccc(O)c5)cc4)CC3)cc2)CO1 | CLH [2]: 2.23 µL/min/mg
150 nM |  |  | C[C@]1(c2ccc(F)cc2F)C[C@H](COc2ccc(N3CCN(c4ccc(-n5cnn(CC(=O)O)c5=O)cc4)CC3)cc2)CO1 | 
32 nM |  |  | C[C@]1(c2ccc(F)cc2F)C[C@H](COc2ccc(N3CCN(c4ccc(-n5cnn(CCC(=O)O)c5=O)cc4)CC3)cc2)CO1 | 
220 nM |  |  | C[C@]1(c2ccc(F)cc2F)C[C@H](COc2ccc(N3CCN(c4ccc(NC(=O)NN)cc4)CC3)cc2)CO1 | 
12 nM |  | 0.781 µM (≈ 0.511 µg/mL) | CC1(c2ccc(Cl)cc2Cl)OCC(COc2ccc(N3CCN(c4ccc(-n5cnn(CCC(=O)O)c5=O)cc4)CC3)cc2)O1 (centres undefined) | inhibition at 25 µM (hERG (KCNH2)): 3.6%; IC50 (Cytochrome P450 3A4): > 20000 nM
190 nM |  |  | C[C@]1(c2ccc(F)cc2F)C[C@H](COc2ccc(N3CCN(c4ccc(-n5cn[nH]c5=O)cc4)CC3)cc2)CO1 | 
> 10000 nM |  |  | C[C@]1(c2ccc(F)cc2F)C[C@H](COc2ccc(N3CCN(c4ccc(NC(=O)Oc5ccccc5)cc4)CC3)cc2)CO1 | 
> 10000 nM |  | 1.56 µM (≈ 0.912 µg/mL) | C[C@]1(c2ccc(F)cc2F)C[C@H](COc2ccc(N3CCN(c4ccc(NC(=O)c5cccnc5)cc4)CC3)cc2)CO1 | 
190 nM | 1.03 h |  | CC[C@@H](C)n1ncn(-c2ccc(N3CCN(c4ccc(OC[C@@H]5CO[C@@](C)(c6ccc(F)cc6F)C5)cc4)CC3)cc2)c1=O | CLH [2]: 37.4 µL/min/mg; IC50 (Cytochrome P450 3A4): > 20000 nM; Ratio IC50 (Mus musculus [5]): 2.5; GI50 (Mus musculus [6]): 610 nM
740 nM |  |  | C[C@]1(c2ccc(F)cc2F)C[C@H](COc2ccc(N3CCN(c4ccc([N+](=O)[O-])cc4)CC3)cc2)CO1 | 
24 nM | 1.92 h | 3.13 µM (≈ 1.96 µg/mL) | CC(=O)c1cccc(C(=O)Nc2ccc(N3CCN(c4ccc(OC[C@@H]5CO[C@@](C)(c6ccc(F)cc6F)C5)cc4)CC3)cc2)c1 | inhibition at 25 µM (hERG (KCNH2)): 4.2%; CLH [2]: 20 µL/min/mg; IC50 (Cytochrome P450 3A4): > 20000 nM
 | 0.45 h | 0.8 µM (≈ 0.565 µg/mL) | CCC(C)n1ncn(-c2ccc(N3CCN(c4ccc(OCC5COC(Cn6cncn6)(c6ccc(Cl)cc6Cl)O5)cc4)CC3)cc2)c1=O (centres undefined) [ITRACONAZOLE] | inhibition at 25 µM (hERG (KCNH2)): < 1%
20 nM |  | 1.56 µM (≈ 0.945 µg/mL) | C[C@]1(c2ccc(F)cc2F)C[C@H](COc2ccc(N3CCN(c4ccc(-n5cnn(CCCO)c5=O)cc4)CC3)cc2)CO1 | 

SMILES | IC50 [1] | t1/2 [4] | solubility kinetic [3] | also measured
CC[C@@H]([C@H](C)O)n1ncn(-c2ccc(N3CCN(c4ccc(OC[C@@H]5CO[C@@](Cn6cncn6)(c6ccc(F)cc6F)C5)cc4)CC3)cc2)c1=O [POSACONAZOLE] | 500 nM | 1.8 h |  | inhibition at 25 µM (hERG (KCNH2)): 14.7%; CLH [2]: 21.5 µL/min/mg; Kinetic_solubility ([3]; buffer): 0.781 µM
